Source: PubChem BioAssay
HTR1E antagonist – 5-HT1E (human) receptor antagonism. P28566. CHO 5-HT1E Ga15 NFAT-bla reporter, FRET, antagonist. inhibition, % at 6 µM. actives 0.99% (n = 65,000). AID 571;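 active = inhibition above a set limit, the mean inhibition across every tested compound plus 3 SD, cut at about 29% in these data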;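 also: signal is the 460 over 535 nm emission ratio of beta-lactamase substrate; 0% = agonist plus DMSO wells and 100% = wells without agonist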
S1P1 ag pot – activates or potentiates agonism at human S1P1 receptor. AID 449. S1P1 CRE-bla cells, forskolin, beta-lactamase FRET, potentiator mode; S1P1 agonist co-added at EC20, 2 nM; 100% = saturating reference agonist, 0% = basal. P21453. actives 0.57% (n = 56,000). activation, % at 9.5 µM;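 active = activation above a cutoff set at the mean activation of all tested compounds plus 3 SD, cut at about 54% in these data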;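 also: forskolin at 4 µM as EC80 and the EC20 agonist is SEW2871; 100% = SEW2871 at its EC100 plus forskolin at EC80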
Target sequence (P21453 whole entry, looked up): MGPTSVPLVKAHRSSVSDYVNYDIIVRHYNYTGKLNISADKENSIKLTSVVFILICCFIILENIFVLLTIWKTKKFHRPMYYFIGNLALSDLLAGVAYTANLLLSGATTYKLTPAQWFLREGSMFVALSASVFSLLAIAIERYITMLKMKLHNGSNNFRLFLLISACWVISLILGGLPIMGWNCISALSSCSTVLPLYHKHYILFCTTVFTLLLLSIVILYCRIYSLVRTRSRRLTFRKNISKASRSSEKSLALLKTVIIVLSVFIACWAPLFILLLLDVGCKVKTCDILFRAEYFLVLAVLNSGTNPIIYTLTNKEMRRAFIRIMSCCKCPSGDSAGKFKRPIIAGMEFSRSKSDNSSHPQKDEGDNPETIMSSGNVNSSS
HTR1A agonist – agonists of human 5-HT1a serotonin receptor | CHO 5-HT1a Ga15 NFAT-bla reporter, FRET ratio; 0% basal, 100% maximal reference agonist | activation, % at 10 µM | actives 0.56% (n = 65,000);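 active = activation above the screen-wide mean activation plus 3 SD, cut at about 19% in these data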;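 also: 0% = DMSO wells and 100% = 5-CT at EC100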
5HT1E ag – activates the human 5-HT1E serotonin receptor; P28566; CHO 5-HT1E Ga15 NFAT-bla reporter, FRET; 0% DMSO wells, 100% control agonist wells; activation, % at 6 µM; actives 0.69% (n = 65,000); AID 574;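 active = activation above a set limit, the screen-wide mean activation plus 3 SD, cut at about 8.5% in these data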;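 also: 100% = positive control agonist at 1 µM giving full maximal response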
S1P3 agonist – activates the human S1P3 receptor; activation, % at 4.5 µM; Q99500; actives 0.1% (n = 60,000); S1P3 NFAT-BLA reporter cells, agonism, FRET ratio; relative to 1 µM S1P, basal subtracted; AID 373;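 active = activation above the screen-wide mean plus 3 SD, cut at about 4.5% in these data, passing the limit was not always enough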
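Benchmarks: high control 1 µM S1P / System: stable CHO line with human S1P3, Gα16, NFAT-BLA reporter / Dosing: single compound concentration, 4.5 µM final / Timing: 4 h compound at 37 °C, 2 h substrate at RT / Measured by: FRET β-lactamase substrate fluorescence, excitation 405 nm, 460/535 nm emission ratio, background-subtracted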
5HT1a antag – blocks the human serotonin 5-HT1a receptor; P08908; CHO 5-HT1a Ga15 NFAT-bla reporter, antagonist mode; inhibition, % at 10 µM; AID 612; actives 0.68% (n = 62,000);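 active = inhibition above the mean of all tested compounds plus 3 SD, cut at about 43% in these data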;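 also: receptor stimulated by 5-CT agonist at 100 nM near EC80; beta-lactamase reporter measured by ratiometric fluorescence of a cleavable substrate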
Starred values were filed as active, the others as inactive; · = no result given. Only some compounds are listed: those with a hit (about 2.9% of all), similar ones and a draw of the others.

SMILES | HTR1E antagonist | S1P1 ag pot | HTR1A agonist | 5HT1E ag | S1P3 agonist | 5HT1a antag
Cc1ccc(C(=O)C2CCN(CC(=O)Nc3ccc(N(C)C)cc3)CC2)cc1 | 4 | 9 | 2 | 12* | -1 | -7
CCc1nc(SCC(=O)Nc2nccs2)c2oc3ccccc3c2n1 | 38* | -60 | 1 | 4 | 0 | 2
CC(=O)C(C(C)=O)c1c(Cl)c(O)c(O)c2c(C(=O)c3ccccc3)coc12 | 23 | 40 | -3 | -1 | -1 | 29
CCC(=O)N1CCN(c2ccccc2NC(=O)COc2cc(C)ccc2C(C)C)CC1 | 3 | -11 | 5 | -1 | 2 | 58*
CCCCCC(=O)N(O)C1CC(=O)N(c2ccccc2)C1=O (stereo unspecified) | 12 | 7 | -4 | 0 | 0 | 3
CCOC(=O)c1cc(NC(=O)N2CCCCC2)c(C)nc1C | -1 | · | -1 | 3 | · | -6
Cc1noc(C)c1CSc1nc2ccccc2[nH]1 | 14 | -5 | 67* | -1 | 1 | -2
CCC(C)NC(=O)N[C@@H](Cc1ccccc1)C(=O)O (stereo partly specified) | 1 | -21 | 61* | 0 | 0 | -2
CCN(CC)c1ccc2c(Cl)c(Br)c(=O)oc2c1 | 91* | 49 | -19 | 1 | -1 | 95*
Cc1cccc(C)c1NC(=O)C(c1cccs1)N(Cc1ccco1)C(=O)Cn1nnc2ccccc21 (stereo unspecified) | -1 | -12 | 1 | 0 | -1 | 18
CCOC(=O)c1[nH]c2c(c1C)C(=O)CC(c1ccc(F)cc1)C2 (stereo unspecified) | 58* | 30 | 2 | 0 | -2 | 16
CCC(=O)Nc1c(C#N)c2nc3ccccc3nc2n1C1CCCCC1 | -5 | -25 | 10 | 3 | 0 | ·
COc1ccc(OC)c(NC(=O)CSCc2cnn(-c3ccccc3)c2-n2cccc2)c1 | 9 | 31 | -2 | 0 | 0 | 57*
CCC(C)[C@@H](NC(=O)OC(C)(C)C)c1nnc(S(=O)(=O)Cc2cccc(C)c2)o1 (stereo partly specified) | -4 | 41 | 4 | 2 | -1 | 51*
COc1ccccc1C(=O)NCCCn1cc(Br)c(C)n1 | -12 | -21 | -3 | -1 | 0 | -3
Cc1cc(NC(=O)CCS(=O)(=O)c2nc(-c3ccccc3)cc(C(F)(F)F)n2)no1 | 40* | · | 1 | 0 | -1 | 61*
O=C1c2ccccc2C(=O)N1c1ccc(S(=O)(=O)N2CCN(c3ccccc3)CC2)cc1 | -3 | -10 | 2 | -1 | 0 | 0
CCOC(=O)c1c(C)[nH]c(C(=O)C(C)OC(=O)c2cccc(OCc3c(C)noc3C)c2)c1C (stereo unspecified) | 11 | 101* | 10 | 1 | -2 | 6
CC(=O)NC(CCS(C)(=O)=O)C(=O)Nc1ccccc1Cl (stereo unspecified) | -2 | -28 | -5 | -1 | 1 | -4
CN(Cc1cccs1)C(=O)COc1ccc(-c2nnco2)cc1 | 17 | 0 | -2 | 0 | 0 | 4
COc1ccc(NC(=O)CCCNS(=O)(=O)c2cccs2)cc1 | 6 | · | 0 | -2 | · | 15
COc1ccc(NC(=O)c2cc(-c3ccccc3OC)on2)cc1 | 26 | 42 | -3 | 0 | 0 | 22
COc1cccc2cc(-c3nnc(SCC(=O)NCc4ccccc4)n3C)oc12 | -3 | · | 0 | 1 | 0 | -2
COc1cc(NCCCC(C)N)c2ncccc2c1 (stereo unspecified) | 2 | 11 | -3 | -1 | 0 | -9
CC(C)Cc1nc2oc3c(NCC4CCCO4)ncnc3c2c2c1CCC2 (stereo unspecified) | 14 | -30 | 1 | 1 | -1 | -18
COc1cccc(C(=O)CSc2nnc(COc3cccc4cccnc34)o2)c1 | 12 | 1 | 46* | -2 | -1 | 6
COC(=O)c1ccccc1NC1c2ccccc2C(=O)N1c1cccnc1 (stereo unspecified) | 13 | -24 | 56* | -1 | -1 | 12
Cn1c(C(=O)N(Cc2ccccc2)Cc2cccs2)cc2sccc21 | 9 | -11 | 0 | 0 | -1 | 43*
Cc1nn(-c2ccccc2)c2sc(C(=O)OC3CCOC3=O)cc12 (stereo unspecified) | 11 | -41 | 0 | 0 | 1 | 8
